Calls of active or inactive are those of the source. The calls are words filed in the database; no cut-off is given here.
Key:
THP-1 [1] = experiment: Antiinflammatory activity in human THP1 cells assessed as inhibition of LPS-induced TNFalpha release at 1 uM by ELISA; type: functional
Method in brief: (§1)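 THP-1 monocytes differentiated to macrophages over 72 h with conditioned medium from cells given 200 ng/mL PMA for 24 h, washed, and rested 24 h. Cells pretreated with compound (0.01–10 uM) for 1 h at 37 °C, then stimulated with 100 ng/mL LPS for 24 h. TNF-α release measured, mean ± SD of duplicates.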

[2] = target: T1, Prostaglandin G/H synthase 2 (Homo sapiens) (UniProt P35354); experiment: Inhibition of human recombinant COX2 expressed in insect Sf9 cells at 10 uM by enzyme immunoassay
T1 sequence (whole entry): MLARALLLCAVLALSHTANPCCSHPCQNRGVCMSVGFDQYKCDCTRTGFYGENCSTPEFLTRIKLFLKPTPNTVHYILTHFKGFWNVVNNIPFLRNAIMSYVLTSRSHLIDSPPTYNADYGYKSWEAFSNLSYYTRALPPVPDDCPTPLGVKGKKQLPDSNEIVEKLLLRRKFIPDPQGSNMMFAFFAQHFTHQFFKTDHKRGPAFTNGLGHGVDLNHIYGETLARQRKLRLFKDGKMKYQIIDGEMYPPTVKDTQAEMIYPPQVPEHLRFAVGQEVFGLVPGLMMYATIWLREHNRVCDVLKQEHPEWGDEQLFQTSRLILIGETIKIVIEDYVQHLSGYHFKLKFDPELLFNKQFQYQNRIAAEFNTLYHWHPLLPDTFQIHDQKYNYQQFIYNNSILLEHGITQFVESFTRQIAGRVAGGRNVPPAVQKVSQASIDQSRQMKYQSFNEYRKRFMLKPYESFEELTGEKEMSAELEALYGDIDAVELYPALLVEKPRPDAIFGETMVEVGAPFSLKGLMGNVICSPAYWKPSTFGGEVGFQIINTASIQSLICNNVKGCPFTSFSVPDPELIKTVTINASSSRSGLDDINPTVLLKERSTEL

[3] = target: T2, Prostaglandin G/H synthase 1 (Homo sapiens, UniProt P23219); experiment: Inhibition of human recombinant COX1 in human platelets at 10 uM by enzyme immunoassay
Method in brief: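 Washed human platelets (5×10^7 cells/mL) in modified HEPES buffer pH 7.4, preincubated with compound 15 min at 37 °C. Reaction started with 100 µM arachidonic acid, run 15 min at 37 °C, stopped with 1 N HCl. PGE2 quantified by EIA.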

THP-1 [4] = experiment: Antiinflammatory activity in human THP1 cells assessed as inhibition of LPS-induced TNFalpha release at 10 uM by ELISA; type: functional; method in brief: as §1
[5] = target: T3, Prostaglandin G/H synthase 2 (Homo sapiens, UniProt P35354); experiment: Inhibition of human recombinant COX2 expressed in insect Sf9 cells by enzyme immunoassay
T3 sequence (P35354 whole entry): T1 sequence (whole entry)

[6] = target: T2, Prostaglandin G/H synthase 1; experiment: Inhibition of human recombinant COX1 in human platelets by enzyme immunoassay
Method in brief: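 Source was washed human platelets (5×10^7 cells/mL) in modified HEPES buffer, pH 7.4. Compounds were preincubated 15 min at 37 °C, then 100 µM arachidonic acid was added for 15 min at 37 °C. The reaction was stopped with 1 N HCl. COX-1 activity was read as PGE2 by EIA.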

[7] = target: T4, Prostaglandin G/H synthase 1 (Mus musculus, UniProt P22437); experiment: Inhibition of COX1 in mouse RAW264.7 cells by enzyme immunoassay; type: cell-based
T4 sequence (P22437 whole entry): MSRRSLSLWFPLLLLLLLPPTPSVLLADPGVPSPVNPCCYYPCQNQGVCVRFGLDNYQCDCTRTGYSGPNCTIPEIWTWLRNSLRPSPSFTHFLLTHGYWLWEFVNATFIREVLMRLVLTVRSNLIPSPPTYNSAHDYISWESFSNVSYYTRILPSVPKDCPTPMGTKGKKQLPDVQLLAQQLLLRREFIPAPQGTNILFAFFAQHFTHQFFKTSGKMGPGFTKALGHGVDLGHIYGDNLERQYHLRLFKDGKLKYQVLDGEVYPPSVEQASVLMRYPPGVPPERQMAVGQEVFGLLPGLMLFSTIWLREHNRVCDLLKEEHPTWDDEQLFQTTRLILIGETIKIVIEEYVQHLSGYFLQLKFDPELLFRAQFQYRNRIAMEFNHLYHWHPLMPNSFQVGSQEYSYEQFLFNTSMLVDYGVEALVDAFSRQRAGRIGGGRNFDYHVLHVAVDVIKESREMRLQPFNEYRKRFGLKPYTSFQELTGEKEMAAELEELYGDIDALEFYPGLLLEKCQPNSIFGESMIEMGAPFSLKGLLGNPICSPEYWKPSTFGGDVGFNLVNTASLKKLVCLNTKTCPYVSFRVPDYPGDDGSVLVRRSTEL
Method in brief: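 RAW 264.7 cells (5×10^5/well) grown overnight in DMEM with 10% FBS, then washed with PBS. Cells were not LPS-stimulated. Serum-free, phenol red-free DMEM; compound pretreatment 1 h at 37 °C, then 30 µM arachidonic acid for 30 min at 37 °C. PGE2 in the medium measured by EIA.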

[8] = target: T5, Prostaglandin G/H synthase 2 (Mus musculus, UniProt Q05769); experiment: Inhibition of COX2 in mouse RAW264.7 cells by enzyme immunoassay
T5 sequence (Q05769 whole entry): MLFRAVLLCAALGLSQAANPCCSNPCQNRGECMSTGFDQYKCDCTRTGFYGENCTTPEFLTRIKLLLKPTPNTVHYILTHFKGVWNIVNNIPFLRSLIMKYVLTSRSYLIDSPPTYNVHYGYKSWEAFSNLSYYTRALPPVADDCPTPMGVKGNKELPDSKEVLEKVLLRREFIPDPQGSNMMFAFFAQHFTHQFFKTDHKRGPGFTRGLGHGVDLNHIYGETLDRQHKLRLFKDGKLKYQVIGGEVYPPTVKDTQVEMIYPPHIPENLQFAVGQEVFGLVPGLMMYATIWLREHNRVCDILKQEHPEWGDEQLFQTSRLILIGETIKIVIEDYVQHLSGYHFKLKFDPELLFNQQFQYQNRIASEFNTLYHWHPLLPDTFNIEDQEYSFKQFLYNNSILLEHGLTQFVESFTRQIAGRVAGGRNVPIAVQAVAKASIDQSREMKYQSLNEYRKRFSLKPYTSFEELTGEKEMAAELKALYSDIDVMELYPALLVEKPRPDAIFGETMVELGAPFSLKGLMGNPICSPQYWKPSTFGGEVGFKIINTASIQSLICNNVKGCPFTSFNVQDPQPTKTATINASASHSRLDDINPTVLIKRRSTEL

[9] = target: T6, Polyunsaturated fatty acid 5-lipoxygenase (Homo sapiens, UniProt P09917); experiment: Inhibition of LOX5 in human PMBL by enzyme immunoassay
T6 sequence (P09917 whole entry): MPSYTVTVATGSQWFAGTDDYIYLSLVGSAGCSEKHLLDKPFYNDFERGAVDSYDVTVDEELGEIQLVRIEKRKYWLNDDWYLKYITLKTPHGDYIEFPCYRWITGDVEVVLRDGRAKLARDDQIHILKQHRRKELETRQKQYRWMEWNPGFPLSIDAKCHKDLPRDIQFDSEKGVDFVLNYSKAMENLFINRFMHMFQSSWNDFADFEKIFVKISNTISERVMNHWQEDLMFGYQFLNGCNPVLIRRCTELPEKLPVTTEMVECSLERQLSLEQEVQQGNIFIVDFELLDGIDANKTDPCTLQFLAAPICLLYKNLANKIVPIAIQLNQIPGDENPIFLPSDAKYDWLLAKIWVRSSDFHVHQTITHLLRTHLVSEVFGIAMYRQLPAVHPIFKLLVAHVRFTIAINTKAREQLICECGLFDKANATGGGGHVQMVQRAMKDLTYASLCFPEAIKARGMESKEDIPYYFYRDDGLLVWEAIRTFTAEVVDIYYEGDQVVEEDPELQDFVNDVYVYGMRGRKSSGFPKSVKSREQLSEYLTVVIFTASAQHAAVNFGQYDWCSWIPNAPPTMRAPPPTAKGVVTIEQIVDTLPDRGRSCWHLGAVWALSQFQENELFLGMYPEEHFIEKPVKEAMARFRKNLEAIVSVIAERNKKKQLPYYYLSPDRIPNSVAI
Method in brief: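 Human peripheral blood mononuclear leukocytes (5×10^6 cells/mL) in HBSS pH 7.4, preincubated with compound 15 min at 37 °C. Stimulated with 30 µM A23187 for 15 min at 37 °C, stopped with 1 N HCl, neutralized with NaOH and centrifuged. Supernatant LTB4 measured by EIA.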

THP-1 [10] = experiment: Antiinflammatory activity in human THP1 cells assessed as inhibition of LPS-induced TNFalpha release by ELISA; type: functional, cell-based
Method in brief: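 Differentiated THP-1 macrophages were used. They were made by 72 h culture in conditioned medium from THP-1 cells treated with 200 ng/mL PMA for 24 h, washed and rested 24 h. Cells were preincubated with compounds at 0.01, 0.1, 1 and 10 µM for 1 h at 37 °C, then stimulated with 100 ng/mL LPS for 24 h. Duplicate determinations, mean ± SD.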

[11] = target: Mitogen-activated protein kinase 14 (Homo sapiens) (UniProt Q16539); experiment: Inhibition of p38alpha MAPK at 10 uM
[12] = target: T1, Prostaglandin G/H synthase 2 (Homo sapiens); settings: THP-1, at 10 µM

T2 sequence (P23219 whole entry): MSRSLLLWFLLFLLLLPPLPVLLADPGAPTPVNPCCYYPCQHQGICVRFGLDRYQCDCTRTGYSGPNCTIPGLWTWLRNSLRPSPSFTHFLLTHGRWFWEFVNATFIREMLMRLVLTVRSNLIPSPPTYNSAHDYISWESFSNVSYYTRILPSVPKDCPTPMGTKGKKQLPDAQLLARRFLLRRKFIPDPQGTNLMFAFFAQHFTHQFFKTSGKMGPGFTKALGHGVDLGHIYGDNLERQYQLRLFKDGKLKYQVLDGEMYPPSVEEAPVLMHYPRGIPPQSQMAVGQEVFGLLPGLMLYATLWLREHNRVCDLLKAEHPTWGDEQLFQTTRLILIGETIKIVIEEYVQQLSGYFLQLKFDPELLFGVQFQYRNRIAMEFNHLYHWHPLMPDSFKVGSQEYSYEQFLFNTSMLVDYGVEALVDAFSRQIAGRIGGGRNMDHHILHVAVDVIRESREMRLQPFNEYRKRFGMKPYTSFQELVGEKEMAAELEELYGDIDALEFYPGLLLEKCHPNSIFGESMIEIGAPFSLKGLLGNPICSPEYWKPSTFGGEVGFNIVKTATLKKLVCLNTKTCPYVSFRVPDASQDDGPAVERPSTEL
Chain of Mitogen-activated protein kinase 14 (Homo sapiens) (Q16539 whole entry): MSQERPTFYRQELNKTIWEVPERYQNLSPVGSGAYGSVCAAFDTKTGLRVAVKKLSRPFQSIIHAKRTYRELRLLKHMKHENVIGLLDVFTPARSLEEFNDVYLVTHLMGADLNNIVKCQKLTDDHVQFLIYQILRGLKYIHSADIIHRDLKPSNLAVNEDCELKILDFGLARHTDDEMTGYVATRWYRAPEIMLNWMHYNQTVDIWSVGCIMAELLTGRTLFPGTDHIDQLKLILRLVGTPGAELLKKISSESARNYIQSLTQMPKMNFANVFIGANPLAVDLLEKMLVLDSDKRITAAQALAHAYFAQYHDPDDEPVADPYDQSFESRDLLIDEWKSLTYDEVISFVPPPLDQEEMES

SMILES: C[C@@H]1C[C@H]2[C@@H]3CCC4=CC(=O)C=C[C@]4(C)[C@@]3(F)[C@@H](O)C[C@]2(C)[C@@]1(O)C(=O)CO [DEXAMETHASONE]
- inhibition at 1 µM (THP-1 [1]): 89%

SMILES: NS(=O)(=O)c1ccc2c(c1)S(c1ccc(Br)cc1)=NS2(=O)=O (stereo unspecified)
- inhibition [2]: 27%
- inhibition [3]: 17%

SMILES: Cc1ccc(-c2cc(C(F)(F)F)nn2-c2ccc(S(N)(=O)=O)cc2)cc1
- Activity (THP-1 [4]): inactive

SMILES: O=[N+]([O-])c1ccc2c(c1)S(=O)(=O)N=S2c1ccc(Br)cc1 (stereo unspecified)
- IC50 [5]: 1.7 µM
- IC50 [6]: 6.7 µM
- IC50 [7]: 2.1 µM
- IC50 [8]: 4.4 µM
- IC50 [9]: 1.22 µM
- inhibition at 10 µM (THP-1 [4]): 92%
- IC50 (THP-1 [10]): 0.44 µM
- inhibition [11]: inactive
- inhibition [12]: 77%

SMILES: O=[N+]([O-])c1ccc2c(c1)S(c1ccc(Br)cc1)=NS2(=O)=O (stereo unspecified)
- inhibition [2]: 23%
- inhibition [3]: 39%
- IC50 [7]: 1.5 µM
- IC50 [8]: 18.1 µM
- IC50 [9]: 0.47 µM
- Activity (THP-1 [4]): inactive

SMILES: COc1ccc2c(c1)c(CC(=O)NCCc1ccccc1)c(C)n2C(=O)c1ccc(Cl)cc1
- IC50 [7]: 56.7 µM

SMILES: CS(=O)(=O)Nc1ccc([N+](=O)[O-])cc1OC1CCCCC1 [NS-398]
- IC50 [7]: 63.7 µM

Source: ChEMBL document CHEMBL1159122 (Bioorg Med Chem, 2010)
